IC50, GC50 and Activity data for 21 compounds are collected here from ChEMBL document CHEMBL1156727, “Synthesis and evaluation of curcumin analogues as potential thioredoxin reductase inhibitors” (Bioorg Med Chem, 2008).

Structures are written as SMILES. Calls of active or inactive are those of the source. The calls are words filed in the database; no cut-off is given here.

Assay [1] can be described thus: Inhibition of TrxR preincuabatd for 4 mins.
The subject of assay [2] is A549. Kind of assay: Cytotoxicity against TrxR overexpressing human A549 cells after 48 hrs by MTT assay. In kind it is functional. The essentials: (§1)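 Cells grown in RPMI 1640 with 10% fetal calf serum, penicillin/streptomycin and 2 mM L-glutamine at 37 °C under 5% CO2. Seeded 1×10⁴/well and left overnight, then exposed 48 h to 0–100 µM. MTT was added for 4 h at 37 °C and formazan dissolved in DMSO, read at 570 nm. Run in quadruplicate; GC50 is the concentration giving 50% of control viability.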

The subject of assay [3] is A549. In words: Cytotoxicity against TrxR overexpressing human cis-diammine-dichloroplatinum (II)-resistant A549 cells after 48 hrs by MTT assay. In kind it is functional. The method, boiled down: as §1
A short description of assay [4]: Inhibition of TrxR preincuabatd for 2 hrs.
The subject of assay [5] is MCF7. Kind of assay: Cytotoxicity against TrxR overexpressing human doxorubicin-resistant MCF7 cells after 48 hrs by MTT assay. In kind it is functional. The method, boiled down:
as §1

For assay [6], the system named is HepG2. Kind of assay: Cytotoxicity against TrxR overexpressing human HepG2 cells after 48 hrs by MTT assay. The format is functional. The method, boiled down:
as §1

The target of assay [7] is T1, Thioredoxin reductase (Homo sapiens) (UniProt Q16881+Q9NNW7+Q86VQ6). Kind of assay: Inhibition of TrxR in human HeLa cells at 50 uM after 12 hrs by insulin reduction assay. The format is cell-based. The method, boiled down: (§2)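 Cells (1.5×10⁶) in RPMI 1640 were exposed 12 h; controls got <1% DMSO. Cells were trypsinized and lysed in Tris pH 7.4/Triton/deoxycholate/SDS buffer with protease inhibitors, then spun at 16,000g. Lysate was incubated 30 min at 37 °C with 2.5 mg/ml bovine insulin, NADPH and Trx in HEPES/EDTA pH 7.4. The reaction was stopped with guanidine-HCl/DTNB and read at A412. A no-Trx mixture served as background; activity is % of control, n≥3.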

Assay [8] deals with T1, Thioredoxin reductase (Homo sapiens). Kind of assay: Inhibition of TrxR in human MCF7 cells at 50 uM after 12 hrs by insulin reduction assay. In kind it is cell-based. The essentials: as §2
Assay [9] in a line: Inhibition of TrxR preincuabatd for 2 hrs followed by ultrafiltration.

In turn, `COc1cc(/C=C/C(=O)/C=C(O)/C=C/c2ccc(C)o2)ccc1O` displayed an IC50 in [1] of 0.5 µM. Moreover, the GC50 was greater than 100 µM in assay [2] and 39.4 µM in assay [3].

The compound `COc1cc(/C=C2\CCC/C(=C\c3ccc(O)cc3)C2=O)ccc1O` showed an IC50 in [1] of 5.1 µM. This compound registered a GC50 in assay [2] greater than 100 µM.

Regarding `COc1cc(/C=C/C(=O)CC(=O)/C=C/c2ccc(O)c(OC)c2)ccc1O` [CURCUMIN], the IC50 was 38.3 µM in [1] and 4.2 µM in assay [4]. Moreover, the GC50 in [2] was determined as 18.2 µM; in [3], 73 µM.

The compound `COc1ccc(/C=C/C(=O)/C=C(O)/C=C/c2ccc(OC)cc2)cc1` gave an IC50 in [1] greater than 100 µM. The GC50 in assay [3] and in assay [5] was greater than 100 µM each time.

In turn, `COc1cc(/C=C/C(=O)/C=C(O)/C=C/c2ccc(O)cc2)cc(OC)c1OC` yielded an IC50 in assay [1] of 13.8 µM. In [2], this compound yielded a GC50 of 60.1 µM.

Consider `O=C(/C=C(O)/C=C/c1ccc(CO)o1)/C=C/c1ccccc1`, for which, in assay [1], the IC50 was 1.3 µM. In assay [6], the GC50 is greater than 100 µM.

On to `Cc1ccc(/C=C/C(=O)/C=C(O)/C=C/c2ccc(C)o2)o1`, for which half-maximal inhibition in [1] (IC50) was put at 0.3 µM. The GC50 in assay [2] was 52.9 µM; in assay [6], greater than 100 µM; in assay [3] it was 59.6 µM; in assay [5] it was 48.5 µM. The outcome in assay [7], in assay [8] and in [9] was Active.

In the case of `COc1ccc(/C=C/C(=O)/C=C(O)/C=C/c2ccc(OC)c(OC)c2)cc1OC` [DIMETHYLCURCUMIN], the IC50 in assay [1] was greater than 100 µM.

`O=C(/C=C(O)/C=C/c1cccs1)/C=C/c1ccc(O)cc1`: the IC50 in [1] turned out to be 20 µM.

In turn, `COc1cc(/C=C2\CCC/C(=C\c3ccc(O)cc3)C2=O)cc(OC)c1OC` returned an IC50 in [1] of 24.9 µM.

Regarding `O=C(/C=C/c1ccc(O)cc1)CC(=O)/C=C/c1ccc(O)cc1` [BISDEMETHOXYCURCUMIN], the half-inhibitory concentration (IC50) in assay [1] is greater than 100 µM.

In assay [1], `O=C(/C=C(O)/C=C/c1ccco1)/C=C/c1ccco1` came in with an IC50 of 1.6 µM. Also, the GC50 is 66.4 µM in assay [2] and 33.6 µM in assay [5].

On to `O=C(/C=C(O)/C=C/c1ccccc1)/C=C/c1ccccc1`, for which the IC50 in assay [1] was greater than 100 µM.

The compound `COc1ccc(/C=C/C(=O)/C=C(O)/C=C/c2ccc(CO)o2)cc1` yielded a concentration for half-maximal inhibition (IC50) in [1] of 0.8 µM. In addition, the GC50 in assay [6] is greater than 100 µM; in assay [3] it was 12.1 µM; in [5] it was 10 µM.

With `COc1cc(/C=C/C(O)=C/C(=O)/C=C/c2ccc(O)cc2)ccc1O` [DEMETHOXYCURCUMIN], the IC50 in [1] is 20 µM.

The compound `COc1cc(/C=C/C(O)=C/C(=O)/C=C/c2ccccc2)ccc1O` yielded a 50% inhibitory concentration (IC50) in [1] of 57 µM.

In the case of `COc1cc(/C=C/C(O)=C/C(=O)/C=C/c2ccc(CO)o2)ccc1O`, 1 µM corresponded to half-maximal inhibition in [1] (IC50). For the same compound, the GC50 is greater than 100 µM in assay [2], greater than 100 µM in assay [6], 35.8 µM in [3] and 10.6 µM in assay [5].

Take `O=C(/C=C(O)/C=C/c1ccc(O)cc1)/C=C/c1ccccc1`: in assay [1], the 50% inhibitory concentration (IC50) was 23.3 µM. Further, in assay [2], the GC50 worked out at 41.3 µM.

With `O=C(/C=C(O)/C=C/c1ccc(O)cc1)/C=C/c1ccccc1Br`, in [1], the midpoint of inhibition, the IC50, lay at 50 µM.

In assay [1], `CN(C)c1ccc(/C=C/C(=O)/C=C(O)/C=C/c2ccc(CO)o2)cc1` showed an IC50 of 62.2 µM. In assay [6], this compound returned a GC50 greater than 100 µM.

With `COc1cc(/C=C/C(=O)/C=C(O)/C=C/c2ccc(CO)o2)cc(OC)c1OC`, in assay [1], inhibition was half-maximal at 2 µM (IC50). The GC50 in assay [2] and in assay [6] was greater than 100 µM in each case.
